Measured values published in ChEMBL document CHEMBL3407350, “Synthesis and anti-hepatitis B virus activity of C4 amide-substituted isosteviol derivatives” (Bioorg Med Chem, 2015).
In brackets after ≈: the same amount, converted by molar mass. Activity calls are given as the source filed them. The calls are words filed in the database; no cut-off is given here.

What was measured:
[1] = Cytotoxicity against human HepG2(2.2.15) cells; type: cell-based; conditions: read-out: TC50 (the source's name)
Procedure, shortened: (§1)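 Cytotoxicity by MTS: HepG2 2.2.15 cells seeded at 4×10^4 cells/ml for 24 h, exposed to serial dilutions 2.5–160 µg/ml for 3 days; four replicates, viability expressed relative to untreated control; TC50 as 50% cytotoxic concentration.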

[2] = system: Hepatitis B virus; test: Antiviral activity against HBV infected in human HepG2(2.2.15) cells assessed as inhibition of surface antigen secretion by EIA; type: functional, organism-based
Procedure, shortened: (§2)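 HepG2 2.2.15 cells (HepG2 stably carrying a head-to-tail HBV DNA dimer; MEM, 10% FBS, 37 °C, 5% CO2) treated with compound for 3 days; conditioned medium assayed for secreted HBsAg and HBeAg by enzyme immunoassay; mean and SD, n = 3; IC50 taken as 50% inhibitory concentration.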

[3] = Selectivity index, ratio of TC50 for human HepG2(2.2.15) cells to IC50 for HBV infected in human HepG2(2.2.15) cells assessed as inhibition of surface antigen secretion
Procedure, shortened: (§3)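 Selectivity index computed as TC50 (MTS, HepG2 2.2.15, 3 days) divided by IC50 for HBsAg, HBeAg or virion DNA inhibition in the same cell line.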

[4] = system: Hepatitis B virus; test: Antiviral activity against HBV infected in human HepG2(2.2.15) cells assessed as inhibition of e antigen secretion by EIA; type: functional, organism-based; procedure, shortened: as §2
[5] = Selectivity index, ratio of TC50 for human HepG2(2.2.15) cells to IC50 for HBV infected in human HepG2(2.2.15) cells assessed as inhibition of e antigen secretion; procedure, shortened: as §3
[6] = system: Hepatitis B virus; test: Antiviral activity against HBV infected in human HepG2(2.2.15) cells assessed as inhibition of viral DNA replication; type: functional, organism-based
Procedure, shortened: (§4)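 Secreted virion DNA from HepG2 2.2.15 cells after 3 days of compound treatment; HBV DNA isolated from conditioned medium and quantified by SYBR Green real-time PCR (45 cycles, 95 °C 15 s / 58 °C 1 min); mean and SD, n = 3; IC50 as 50% inhibitory concentration.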

[7] = Selectivity index, ratio of TC50 for human HepG2(2.2.15) cells to IC50 for HBV infected in human HepG2(2.2.15) cells assessed as inhibition of viral DNA replication; procedure, shortened: as §3
[8] = Cytotoxicity against human HepG2(2.2.15) cells at >20 ug/ml after 3 days by MTS assay; type: cell-based; conditions: hepg2 2.2.15, 72 h; procedure, shortened: as §1
[9] = Cytotoxicity against HBV-transfected human HuH7 cells up to 160 ug/ml after 3 days by MTS assay; type: cell-based; conditions: huh-7, 72 h
Procedure, shortened: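 Huh7 cells (DMEM, 10% FBS) transfected with HBV plasmid, seeded at 4×10^4 cells/ml for 24 h, treated with 2.5–160 µg/ml serial dilutions for 3 days; viability by MTS read-out, four replicates, relative to untreated control.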

[10] = system: Hepatitis B virus; test: Antiviral activity against HBV infected in human HepG2(2.2.15) cells assessed as inhibition of surface antigen secretion after 3 days by EIA; type: functional, organism-based; procedure, shortened: as §2
[11] = system: Hepatitis B virus; test: Antiviral activity against HBV infected in human HepG2(2.2.15) cells assessed as inhibition of e antigen secretion after 3 days by EIA; type: functional, organism-based; procedure, shortened: as §2
[12] = system: Hepatitis B virus; test: Antiviral activity against HBV infected in human HepG2(2.2.15) cells assessed as inhibition of viral DNA replication by RT-PCR analysis; type: functional, organism-based; procedure, shortened: as §4
[13] = system: Hepatitis B virus; test: Antiviral activity against HBV transfected in human HuH7 cells assessed as reduction in precore/pregenomic RNA level at 1 to 10 ug/ml after 2 days by Northern blot analysis; type: functional, organism-based; conditions: Huh-7
Procedure, shortened: (§5)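 pHBV1.2-transfected Huh7 (cotransfected pCMV-β for efficiency) treated 1, 5, 10 µg/ml for 2 days; 5 µg total RNA on 1.0% agarose, Northern blot with whole HBV genome probe; GAPDH RNA loading control, β-gal for transfection efficiency.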

[14] = system: Hepatitis B virus; test: Antiviral activity against HBV transfected in human HuH7 cells assessed as reduction in major S/preS RNA level at 1 to 10 ug/ml after 2 days by Northern blot analysis; type: functional, organism-based; conditions: Huh-7; procedure, shortened: as §5
[15] = system: Hepatitis B virus; test: Antiviral activity against HBV transfected in human HuH7 cells assessed as reduction in LHBsAg protein expression at 1 to 10 ug/ml after 2 days by immunoblot analysis relative to vehicle-treated control; type: functional, organism-based; conditions: Huh-7
Procedure, shortened: (§6)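 Huh7 transfected with pHBV1.2 (Lipofectamine 2000, 2 days), then treated 1, 5, 10 µg/ml for 2 days; whole-cell RIPA lysates, 25 µg protein per lane SDS-PAGE, PVDF immunoblot for LHBsAg, SHBsAg, HBcAg with ECL detection; α-tubulin loading control; compared with vehicle.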

[16] = system: Hepatitis B virus; test: Antiviral activity against HBV transfected in human HuH7 cells assessed as reduction in SHBsAg protein expression at 1 to 10 ug/ml after 2 days by immunoblot analysis relative to vehicle-treated control; type: functional, organism-based; conditions: Huh-7; procedure, shortened: as §6
[17] = system: Hepatitis B virus; test: Antiviral activity against HBV transfected in human HuH7 cells assessed as reduction in HBcAg protein expression at 1 to 10 ug/ml after 2 days by immunoblot analysis relative to vehicle-treated control; type: functional, organism-based; conditions: Huh-7; procedure, shortened: as §6
[18] = system: Hepatitis B virus; test: Antiviral activity against HBV transfected in human HuH7 cells assessed as reduction in viral DNA replication after 2 days by Southern blot analysis; type: functional, organism-based; conditions: Huh-7
Procedure, shortened: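 Intracellular encapsidated HBV DNA from core particles of pHBV1.2-transfected Huh7 cells treated 2 days; 1.0% agarose, Southern blot with DIG-labeled full-length HBV probe; lamivudine-treated cells as comparison.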

[19] = system: Hepatitis B virus; test: Reduction of S promoter activity in HBV infected in human HuH7 cells transfected with pS-Luc at 10 ug/ml after 24 hrs by luciferase reporter gene assay; type: functional, organism-based; conditions: Huh-7
Procedure, shortened: (§7)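 Huh7 seeded in 24-well plates 24 h, cotransfected with viral promoter-luciferase construct (Core, S, preS or X; 1 µg/well) plus pHBV1.2 and pRL-SV40 (0.02 µg/well) in serum-free DMEM 24 h; then 2% FBS medium ± 10 µg/ml; firefly normalized to Renilla; n = 3.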

[20] = system: Hepatitis B virus; test: Reduction of preS promoter activity in HBV infected in human HuH7 cells transfected with pPreS-Luc at 10 ug/ml after 24 hrs by luciferase reporter gene assay; type: functional, organism-based; conditions: Huh-7; procedure, shortened: as §7
[21] = system: Hepatitis B virus; test: Inhibition of Core promoter activity in HBV infected in human HuH7 cells transfected with pCore-Luc at 10 ug/ml after 24 hrs by luciferase reporter gene assay; type: functional, organism-based; conditions: Huh-7; procedure, shortened: as §7
[22] = system: Hepatitis B virus; test: Inhibition of NF-kappaB promoter activity in HBV infected in human HuH7 cells transfected with pNF-kappaB-Luc at 10 ug/ml after 24 hrs by luciferase reporter gene assay; type: functional, organism-based; conditions: Huh-7
Procedure, shortened: (§8)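 Huh7 in 24-well plates transfected with pAP1-, pAP2-, pNF-κB- or pISRE-Luc plus pRL-SV40 for 24 h, then treated ± 10 µg/ml; dual-luciferase read-out normalized to Renilla; mean and SD, n = 3.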

[23] = system: Hepatitis B virus; test: Inhibition of AP-2 promoter activity in HBV infected in human HuH7 cells transfected with pAP2-Luc at 10 ug/ml after 24 hrs by luciferase reporter gene assay; type: functional, organism-based; conditions: Huh-7; procedure, shortened: as §8
[24] = system: Hepatitis B virus; test: Inhibition of ISRE promoter activity in HBV infected in human HuH7 cells transfected with pISRE-Luc at 10 ug/ml after 24 hrs by luciferase reporter gene assay; type: functional, organism-based; conditions: Huh-7; procedure, shortened: as §8
[25] = system: Hepatitis B virus; test: Upregulation of AP-1 promoter activity in HBV infected in human HuH7 cells transfected with pAP1-Luc at 10 ug/ml after 24 hrs by luciferase reporter gene assay; type: functional, organism-based; conditions: Huh-7; procedure, shortened: as §8
[26] = system: Huh-7; test: Inhibition of nuclear p65/p50 NF-kappaB protein expression in human HuH7 cells transfected with pHBV1.2 at 1 to 10 ug/ml after 2 days by Western blotting analysis; type: functional, cell-based
Procedure, shortened: (§9)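 Huh7 transfected with pHBV1.2 for 2 days, treated 1, 5, 10 µg/ml for 2 further days; nuclear and cytoplasmic fractions by NE-PER; 25 µg protein immunoblotted for p65, p50, phospho-p65 (nuclear, PCNA control) and IκBα (cytoplasmic); three experiments.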

[27] = system: Huh-7; test: Reduction of phosphorylated p65 NF-kappaB level in human HuH7 cells transfected with pHBV1.2 at 1 to 10 ug/ml after 2 days by Western blotting analysis; type: functional, cell-based; procedure, shortened: as §9
[28] = Upregulation of cytoplasmic IkappaBalpha level in human HuH7 cells transfected with pHBV1.2 at 1 to 10 ug/ml after 2 days by Western blotting analysis; type: functional, cell-based; conditions: Huh-7; procedure, shortened: as §9
[29] = system: Huh-7; test: Reduction in NF-kappaB binding to consensus DNA-binding sequence in human HuH7 cells transfected with pHBV1.2 by ESMA analysis; type: functional, cell-based
[30] = system: Huh-7; test: Antiviral activity against HBV infected in human HuH7 cells transfected with pHBV1.2/p65 expression plasmid at 10 ug/ml after 2 days by RT-PCR analysis; type: functional, cell-based
Procedure, shortened: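 Huh7 cells cotransfected with pHBV1.2 plus 0.5 or 2.5 µg pCMV-p65 (or empty vector) for 2 days, then exposed to 10 µg/ml for 2 more days; secreted viral particle DNA quantified by real-time PCR; n = 3.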

## O=c1[nH]cc(F)c(=O)[nH]1 [FLUOROURACIL]
[1]
  CC50: 6.12 µg/mL (≈ 47 µM)

## C[C@@]12CC[C@@H]3[C@@](CC[C@H]4[C@@]3(C)CCC[C@@]4(C)NC(=O)c3ccc(C#N)cc3)(CC1=O)C2
[2]
  IC50: 8.45 µg/mL (≈ 20.2 µM)
[3]
  Selectivity Index: 1.28
[1]
  CC50: 10.8 µg/mL (≈ 25.8 µM)

## C[C@@]12CC[C@@H]3[C@@](CC[C@H]4[C@@]3(C)CCC[C@@]4(C)NC(=O)c3ccc(Cl)cc3)(CC1=O)C2
[2]
  IC50: 20.8 µg/mL (≈ 48.7 µM)
[3]
  Selectivity Index: 1.04
[1]
  CC50: 21.6 µg/mL (≈ 50.6 µM)

## Cc1ccc(C(=O)N[C@]2(C)CCC[C@@]3(C)[C@@H]4CC[C@@]5(C)C[C@]4(CC[C@@H]32)CC5=O)cc1
[1]
  CC50: 18.9 µg/mL (≈ 46.5 µM)

## CCCC(=O)N[C@]1(C)CCC[C@@]2(C)[C@@H]3CC[C@@]4(C)C[C@]3(CC[C@@H]21)CC4=O
[2]
  IC50: 10.4 µg/mL (≈ 28.8 µM)
[3]
  Selectivity Index: 6.34
[1]
  CC50: 65.7 µg/mL (≈ 183 µM)
[4]
  IC50: 11.2 µg/mL (≈ 31 µM)
[5]
  Selectivity Index: 5.89
[6]
  IC50: 5.76 µg/mL (≈ 16 µM)
[7]
  Selectivity Index: 11.41
[8]
  Activity: Toxic
[9]
  Activity: Non-toxic
[10]
  inhibition: Dose-dependent effect
[11]
  inhibition: Dose-dependent effect
[12]
  inhibition: Dose-dependent effect
[13]
  Activity: Active
[14]
  Activity: Active
[15]
  Activity: Active
[16]
  Activity: Active
[17]
  Activity: Active
[18]
  Activity: Dose-dependent effect
[19]
  Activity: Active
[20]
  Activity: Active
[21]
  inhibition: inactive
[22]
  inhibition: Active
[23]
  inhibition: inactive
[24]
  inhibition: inactive
[25]
  Activity: Active
[26]
  inhibition: Active
[27]
  Activity: Active
[28]
  Activity: Active
[29]
  Activity: Dose-dependent effect
[30]
  Activity: inactive

## C[C@@]12CC[C@@H]3[C@@](CC[C@H]4[C@@]3(C)CCC[C@@]4(C)NC(=O)c3ccc(Br)cc3)(CC1=O)C2
[2]
  IC50: 10.5 µg/mL (≈ 22.3 µM)
[3]
  Selectivity Index: 1.41
[1]
  CC50: 14.9 µg/mL (≈ 31.5 µM)
